# Measured values reported in ChEMBL document CHEMBL3588850, “Multivalent Amino Sugars to Recognize Different TAR RNA Conformations” (Medchemcomm, 2014).
# Experiments:
# Nucleic Acid [1] = experiment: Binding affinity to HIV1 TAR RNA tetraloop mutant at pH 6.8 by ethidium bromide displacement assay; type: nucleic-acid assay, Human immunodeficiency virus 1
# Procedure, shortened: (§1)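 Synthetic 2′-ACE-protected TAR RNA, deprotected, heated 98 °C 5 min, then ice-cooled 15 min. TAR RNA at 200 nM/strand with ethidium bromide 5 μM in 100 mM KCl, 10 mM SC, 0.5 mM EDTA, pH 6.8. Ligand added stepwise, ≤4% v/v. Excitation 545 nm, emission 580–660 nm, intensity at 610 nm normalized. IC50 from sigmoidal fit of fraction EtBr displaced vs log ligand; association constants from Scatchard analysis.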
# Nucleic Acid [2] = experiment: Binding affinity to HIV1 TAR RNA bulgeless mutant at pH 6.8 by ethidium bromide displacement assay; type: nucleic-acid assay, Human immunodeficiency virus 1; procedure, shortened: as §1
# Nucleic Acid [3] = experiment: Binding affinity to HIV1 TAR RNA bulgeless tetraloop mutant assessed as association constant at pH 6.8 by ethidium bromide displacement assay based Scatchard analysis method; type: nucleic-acid assay; details: Human immunodeficiency virus 1; procedure, shortened: as §1
# [4] = test system: Human immunodeficiency virus 1; experiment: Induction of thermal stability changes in HIV1 TAR RNA U3 bulge mutant assessed as change in melting temperature using 2 molar equivalents of compound pre-incubated for 4 hrs at pH 6.8 at 4 degC before test by UV thermal denaturation assay
# Procedure, shortened: (§2)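 TAR RNA mutants at 1 μM/strand mixed with 1 or 2 molar equivalents of ligand in 100 mM KCl, 10 mM SC, 0.5 mM EDTA, pH 6.8, then held 4 h at 4 °C. Absorbance at 260 nm in 1 cm cuvettes, 15–100 °C, heating 0.3 °C/min. Tm taken from first-derivative plots and compared with the no-ligand sample.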
# [5] = test system: Human immunodeficiency virus 1; experiment: Induction of thermal stability changes in wild type HIV1 TAR RNA assessed as change in melting temperature using 1 molar equivalents of compound pre-incubated for 4 hrs at pH 6.8 at 4 degC before test by UV thermal denaturation assay
# [6] = test system: Human immunodeficiency virus 1; experiment: Induction of thermal stability changes in wild type HIV1 TAR RNA assessed as change in melting temperature using 2 molar equivalents of compound pre-incubated for 4 hrs at pH 6.8 at 4 degC before test by UV thermal denaturation assay
# [7] = test system: Human immunodeficiency virus 1; experiment: Induction of thermal stability changes in HIV1 TAR RNA bulgeless mutant assessed as change in melting temperature using 1 molar equivalents of compound pre-incubated for 4 hrs at pH 6.8 at 4 degC before test by UV thermal denaturation assay; procedure, shortened: as §2
# [8] = test system: Human immunodeficiency virus 1; experiment: Induction of thermal stability changes in HIV1 TAR RNA tetraloop mutant assessed as change in melting temperature using 2 molar equivalents of compound pre-incubated for 4 hrs at pH 6.8 at 4 degC before test by UV thermal denaturation assay; procedure, shortened: as §2
# [9] = test system: Human immunodeficiency virus 1; experiment: Induction of thermal stability changes in HIV1 TAR RNA tetraloop mutant assessed as change in melting temperature using 1 molar equivalents of compound pre-incubated for 4 hrs at pH 6.8 at 4 degC before test by UV thermal denaturation assay; procedure, shortened: as §2
# Nucleic Acid [10] = experiment: Binding affinity to wild type HIV1 TAR RNA at pH 6.8 by ethidium bromide displacement assay; type: nucleic-acid assay, Human immunodeficiency virus 1
# Procedure, shortened: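 TAR RNA (200 nM/strand) and EtBr (5 μM) in 100 mM KCl, 10 mM SC, 0.5 mM EDTA, pH 6.8, titrated with ligand aliquots (at most 4% v/v). Fluorescence excited at 545 nm and read at 610 nm. IC50 is the ligand concentration that displaces 50% of EtBr, taken from a sigmoidal fit of fraction displaced versus log ligand concentration.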
# [11] = test system: Human immunodeficiency virus 1; experiment: Induction of thermal stability changes in HIV1 TAR RNA bulgeless tetraloop mutant assessed as change in melting temperature using 1 molar equivalents of compound pre-incubated for 4 hrs at pH 6.8 at 4 degC before test by UV thermal denaturation assay; procedure, shortened: as §2
# Nucleic Acid [12] = experiment: Binding affinity to HIV1 TAR RNA bulgeless mutant assessed as association constant at pH 6.8 by ethidium bromide displacement assay based Scatchard analysis method; type: nucleic-acid assay; details: Human immunodeficiency virus 1; procedure, shortened: as §1
# Nucleic Acid [13] = experiment: Binding affinity to HIV1 TAR RNA bulgeless tetraloop mutant at pH 6.8 by ethidium bromide displacement assay; type: nucleic-acid assay, Human immunodeficiency virus 1; procedure, shortened: as §1
# [14] = test system: Human immunodeficiency virus 1; experiment: Induction of thermal stability changes in HIV1 TAR RNA U3 bulge mutant assessed as change in melting temperature using 1 molar equivalents of compound pre-incubated for 4 hrs at pH 6.8 at 4 degC before test by UV thermal denaturation assay; procedure, shortened: as §2
# Nucleic Acid [15] = experiment: Binding affinity to wild type HIV1 TAR RNA assessed as association constant at pH 6.8 by ethidium bromide displacement assay based Scatchard analysis method; type: nucleic-acid assay; details: Human immunodeficiency virus 1
# Procedure, shortened: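 Ethidium bromide displacement: 5 μM EtBr with TAR RNA at 200 nM/strand (under 20% of EtBr bound) in 100 mM KCl, 10 mM SC, 0.5 mM EDTA, pH 6.8. Ligand added in concentrated aliquots, at most 4% v/v. Excitation 545 nm, emission 580–660 nm, intensity at 610 nm. Association constant obtained by Scatchard analysis of the titration data.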
# Nucleic Acid [16] = experiment: Binding affinity to HIV1 TAR RNA U3 bulge mutant at pH 6.8 by ethidium bromide displacement assay; type: nucleic-acid assay, Human immunodeficiency virus 1; procedure, shortened: as §1
# Nucleic Acid [17] = experiment: Binding affinity to HIV1 TAR RNA U3 bulge mutant at assessed as association constant at pH 6.8 by ethidium bromide displacement assay based Scatchard analysis method; type: nucleic-acid assay; details: Human immunodeficiency virus 1; procedure, shortened: as §1
# Nucleic Acid [18] = experiment: Binding affinity to HIV1 TAR RNA tetraloop mutant assessed as association constant at pH 6.8 by ethidium bromide displacement assay based Scatchard analysis method; type: nucleic-acid assay; details: Human immunodeficiency virus 1; procedure, shortened: as §1
smiles,measurement,setting,value
NC[C@@H]1O[C@H](O[C@H]2[C@@H](O)[C@H](O[C@@H]3[C@@H](O)[C@H](N)C[C@H](N)[C@H]3O[C@H]3O[C@H](CN)[C@@H](O)[C@H](O)[C@H]3N)O[C@@H]2CO)[C@H](N)[C@@H](O)[C@@H]1O [FRAMYCETIN],IC50,Nucleic Acid [1],684 nM
same,IC50,Nucleic Acid [2],150 nM
same,K,Nucleic Acid [3],1.6 ×10⁷ /M
same,ΔTm,[4],1 °C
same,ΔTm,[5],0.2 °C
same,ΔTm,[6],0.5 °C
same,ΔTm,[7],1 °C
same,ΔTm,[8],1 °C
same,ΔTm,[9],1 °C
same,IC50,Nucleic Acid [10],378 nM
same,ΔTm,[11],0 °C
same,K,Nucleic Acid [12],3 ×10⁷ /M
same,IC50,Nucleic Acid [13],192 nM
same,ΔTm,[14],0 °C
NC[C@@H]1O[C@H](O[C@H]2[C@@H](O)[C@H](O[C@@H]3[C@@H](O)[C@H](N)C[C@H](N)[C@H]3O[C@H]3O[C@H](CN)[C@@H](O)[C@H](O)[C@H]3N)O[C@@H]2Cn2cc(CCCCCCc3cn(C[C@H]4O[C@@H](O[C@@H]5[C@@H](O)[C@H](N)C[C@H](N)[C@H]5O[C@H]5O[C@H](CN)[C@@H](O)[C@H](O)[C@H]5N)[C@H](O)[C@@H]4O[C@H]4O[C@@H](CN)[C@@H](O)[C@H](O)[C@H]4N)nn3)nn2)[C@H](N)[C@@H](O)[C@@H]1O,IC50,Nucleic Acid [1],214 nM
same,K,Nucleic Acid [15],6.6 ×10⁷ /M
same,IC50,Nucleic Acid [2],146 nM
same,K,Nucleic Acid [3],5.9 ×10⁷ /M
same,IC50,Nucleic Acid [16],256 nM
same,K,Nucleic Acid [17],3.8 ×10⁶ /M
same,IC50,Nucleic Acid [10],126 nM
same,K,Nucleic Acid [12],6.3 ×10⁷ /M
same,IC50,Nucleic Acid [13],150 nM
same,K,Nucleic Acid [18],5 ×10⁶ /M
